TAAR1 agonist: human TAAR1 agonists, primary screen, Fluo-8 calcium fluorescence, CHO RD-HGA16 cells. vehicle wells 0%, saturating PEA agonist 100%. actives 0.99% (n = 360,000). Trace amine-associated receptor 1 (Homo sapiens), Q96RJ0. activation, % at 3 µM;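 active = activation above the mean activation of all test compounds in the run plus 3 SD, cut at about 38% in these data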
Target sequence (Q96RJ0 whole entry, looked up): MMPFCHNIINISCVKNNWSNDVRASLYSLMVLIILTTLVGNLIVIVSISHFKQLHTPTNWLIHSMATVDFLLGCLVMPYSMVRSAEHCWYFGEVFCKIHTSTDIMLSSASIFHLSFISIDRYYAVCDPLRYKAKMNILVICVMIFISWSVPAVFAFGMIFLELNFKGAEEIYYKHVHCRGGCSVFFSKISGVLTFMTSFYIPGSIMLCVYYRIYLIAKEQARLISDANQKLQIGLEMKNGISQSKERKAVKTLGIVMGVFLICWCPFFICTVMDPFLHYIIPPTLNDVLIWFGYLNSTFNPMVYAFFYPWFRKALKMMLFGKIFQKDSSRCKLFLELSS
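System: CHO RD-HGA16 cells carrying human TAAR1 plus Gα16; Incubation: 17-24 h seeding, 75 min 37 °C dye, 30 min RT; Measured by: Fluo-8 fluorescence, 5 s baseline then 140 s kinetic read; Control set: DMSO and PEA EC100; Replication: single well for each compound.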
CHO parental Ca: ATP-evoked calcium signal inhibitors, parental CHO, primary screen, counter-screen for OX1R antagonist project, cell-based, fluorescence, Fluo-8 calcium dye; inhibition, % at 5.6 µM; parental CHO-K1, ATP-induced calcium, Fluo-8 fluorescence; AID 463079, 2010; actives 0.63% (n = 330,000);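 active = inhibition above that plate's mean sample inhibition plus 3 SD, cut at about 26% in these data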;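 also: 0% = ATP-challenged DMSO wells and 100% = DMSO wells without ATP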
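Material – parental CHO cells · Reagent – ATP stimulus · Compound – single nominal dose of 5.6 µM per compound · Detection – Fluo-8 fluorescence · Read-out basis – percent inhibition of calcium signal · Controls – ATP-challenged DMSO wells low, unchallenged DMSO wells high · Repeats – no replicates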
TAAR1 antagonist: human TAAR1 antagonists, primary screen, Fluo-8 calcium fluorescence, CHO RD-HGA16 cells; Trace amine-associated receptor 1 (Homo sapiens), Q96RJ0; antagonist; inhibition, % at 3 µM; actives 1.5% (n = 360,000);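 active = inhibition above a per-plate cutoff, the mean inhibition of test compounds on that plate plus 3 SD, cut at about 49% in these data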;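 also: 0% = DMSO plus EC80 beta-PEA response and 100% = DMSO alone without agonist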
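Material: CHO RD-HGA16 cells bearing hTAAR1; compound dosing: one-point dosing, 3 µM nominal final; schedule: dye loading 75 min at 37 °C, then 30 min room temperature; measured by: calcium fluorescence with Fluo-8; control set: vehicle and agonist controls; replication: n of 1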
GPR7 antagonist: GPR7 receptor antagonists, primary screen, cell-based, fluorescence, single concentration. Neuropeptides B/W receptor type 1 (Homo sapiens), P48145. GPR7-expressing cells, fluorescence antagonist assay. inhibition, % at 4.4 µM. actives 1.1% (n = 290,000). AID 1861, 2009; in the data active = inhibition above about 16%, passing the limit was not always enough;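 also: cells stimulated with the agonist NPW; 0% = agonist with vehicle and 100% = vehicle without agonist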
Target sequence (P48145 whole entry, looked up): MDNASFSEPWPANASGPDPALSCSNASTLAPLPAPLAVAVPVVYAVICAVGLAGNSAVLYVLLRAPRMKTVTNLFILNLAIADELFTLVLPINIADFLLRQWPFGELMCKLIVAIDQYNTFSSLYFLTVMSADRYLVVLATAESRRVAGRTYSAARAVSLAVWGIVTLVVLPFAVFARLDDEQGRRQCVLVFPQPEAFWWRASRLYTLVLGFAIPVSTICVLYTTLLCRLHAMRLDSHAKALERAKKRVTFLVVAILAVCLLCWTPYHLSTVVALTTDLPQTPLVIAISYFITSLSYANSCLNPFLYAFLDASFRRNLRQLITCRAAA
OX1R antag-1: OX1R (HCRTR1) antagonists, primary screen, fluorescence, CHO/OX1R cells, Fluo-8 calcium, orexin A; Orexin/Hypocretin receptor type 1 (Homo sapiens), O43613; Fluo-8 calcium fluorescence; inhibition, % at 5 µM; actives 0.43% (n = 330,000); AID 434989, 2010;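 active = inhibition above its plate's threshold, mean inhibition of all tested compounds on the plate plus 3 SD, cut at about 37% in these data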;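 also: 0% = orexin A challenge wells and 100% = SB-334867-A antagonist wells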
OX1R antag-2: antagonists of human orexin 1 receptor (OX1R) | OX1R-expressing cells, FRET antagonist read-out | Orexin/Hypocretin receptor type 1 (Homo sapiens), O43613 | actives 1.8% (n = 330,000) | inhibition, % at 6.6 µM | AID 485270, 2010; in the data active = inhibition mostly above about 38%, no sharp cut-off; inactive = mostly below about 40%;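 also: 0% = agonist challenge alone and 100% = reference antagonist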
Active calls of the source: *. A selection: hits, their analogues and other compounds. The true share with any hit is near 4.6%.

How did Cc1ccc2c(c1)-n1c(nc3cc(Cl)ccc3c1=O)C(Cc1ccccc1)NC2=O (stereo unspecified) do in these assays?
CHO parental Ca: -26; OX1R antag-1: -18; OX1R antag-2: -3

How did O=C(CCC(=O)Nc1ccc(Br)cc1)N/N=C/c1ccccc1F do in these assays?
TAAR1 agonist: 7; CHO parental Ca: -14; TAAR1 antagonist: 7; GPR7 antagonist: 0; OX1R antag-1: -31; OX1R antag-2: 10

What do the screens show for `CN1CCN(CC(=O)Nc2cc(N3CCOCC3)ccc2[N+](=O)[O-])CC1`?
TAAR1 agonist: 1; CHO parental Ca: 2; TAAR1 antagonist: 0; GPR7 antagonist: -13; OX1R antag-1: -4; OX1R antag-2: 65*

How did Cc1ccc(N=Cc2c(O)c3ccccc3oc2=O)c(C)c1 do in these assays?
TAAR1 agonist: 0; CHO parental Ca: -8; TAAR1 antagonist: -21; GPR7 antagonist: -13; OX1R antag-1: -9; OX1R antag-2: 2

How did CC1(C(=O)NS(=O)(=O)c2cccc(OC(F)F)c2)CCN1C(=O)Cc1cccs1 (stereo unspecified) do in these assays?
TAAR1 agonist: 0; TAAR1 antagonist: -18

Results for Cc1ccc(NC(=O)c2cc3c(s2)CCCC3)cc1S(=O)(=O)Nc1ccccc1Cl ?
TAAR1 agonist: 1; CHO parental Ca: -1; TAAR1 antagonist: 24; GPR7 antagonist: -11; OX1R antag-1: 6; OX1R antag-2: 70*

How did CCOCCn1ccc2c(OCC(=O)Nc3ccccc3OC)cccc2c1=O do in these assays?
TAAR1 agonist: 10; CHO parental Ca: -1; TAAR1 antagonist: 58*; OX1R antag-1: -23; OX1R antag-2: 14

How did Cc1cc2nsnc2c(S(=O)(=O)N2CCN(C)CC2)c1C do in these assays?
TAAR1 agonist: -2; CHO parental Ca: -3; TAAR1 antagonist: -5; GPR7 antagonist: 7; OX1R antag-1: -5; OX1R antag-2: 42*

How did CCN1CCN(C(C(=O)NC2CCCCC2)c2cc3ccccc3o2)CC1 (stereo unspecified) do in these assays?
TAAR1 agonist: 2; TAAR1 antagonist: -23

What do the screens show for `O=[N+]([O-])c1cc(/C=N\O)ccc1Oc1ccc(F)cc1`?
TAAR1 agonist: -3; CHO parental Ca: -2; TAAR1 antagonist: 19; GPR7 antagonist: 16*; OX1R antag-1: -2; OX1R antag-2: 14

What do the screens show for `O=C(NC1CCCC1)[C@@H]1CCCN1C(=O)[C@@H](NC(=O)N1CCOCC1)c1ccccc1`?
TAAR1 agonist: 2; TAAR1 antagonist: -18

Results for Cc1ccc(C(=O)Nc2ccccc2C(=O)O)cc1NC(=O)COc1c(C)cccc1C ?
TAAR1 agonist: 20; CHO parental Ca: -8; TAAR1 antagonist: 31; GPR7 antagonist: -14; OX1R antag-1: -21; OX1R antag-2: 41*

Results for COc1cccc(NC(=S)NC(C)c2ccc(OC)c(OC)c2)c1 (stereo unspecified) ?
TAAR1 agonist: 8; CHO parental Ca: -11; TAAR1 antagonist: 2; GPR7 antagonist: -13; OX1R antag-1: -16; OX1R antag-2: 75*

Results for CCCCc1c(-c2ccccc2OC)ncn1Cc1cccc(OC)c1 ?
TAAR1 agonist: 4; TAAR1 antagonist: 10

Results for O=C(CCS(=O)(=O)c1ccccc1)Nc1cccc(-c2nc3ccccc3s2)c1 ?
TAAR1 agonist: 19; CHO parental Ca: -5; TAAR1 antagonist: 60*; GPR7 antagonist: 1; OX1R antag-1: 6; OX1R antag-2: 55*

How did Cc1cc(C)cc(Cn2cc(CN3CC(N4CCCCC4)CS3(=O)=O)nn2)c1 (stereo unspecified) do in these assays?
TAAR1 agonist: 0; TAAR1 antagonist: -14

Results for CCOc1cccc(/C=N/NC(=S)Nc2ccccc2[N+](=O)[O-])c1O ?
TAAR1 agonist: 5; CHO parental Ca: -16; TAAR1 antagonist: 14; GPR7 antagonist: -7; OX1R antag-1: -20; OX1R antag-2: 34

How did O=C(CN(C1CC1)S(=O)(=O)c1ccc(S(=O)(=O)NC2CCCCC2)cc1)Nc1ccccc1 do in these assays?
TAAR1 agonist: 38*; TAAR1 antagonist: 38; GPR7 antagonist: 5

What do the screens show for `COC(=O)C1CCN(C(=O)COC(=O)c2cc(-c3ccccc3)nc3ccc(OC)cc23)CC1`?
CHO parental Ca: -21; OX1R antag-1: -8; OX1R antag-2: 5

Results for CN1CCn2cnc(C(=O)Nc3ccc(Cl)cc3)c2C1=O ?
TAAR1 agonist: 3; TAAR1 antagonist: -10

What do the screens show for `CN1CCCCC(NC(=O)c2cccs2)C1=O` (stereo unspecified)?
TAAR1 agonist: 0; TAAR1 antagonist: 20

How did CCC(C)NC(=O)C1CCC(CNS(=O)(=O)c2cccc3nsnc23)CC1 (stereo unspecified) do in these assays?
CHO parental Ca: -10; GPR7 antagonist: -7; OX1R antag-1: -8; OX1R antag-2: 50*

How did COc1ccccc1/C=N/NC(=O)c1cc2c(ccc3ccccc32)o1 do in these assays?
TAAR1 agonist: 1; CHO parental Ca: -18; TAAR1 antagonist: 16; GPR7 antagonist: -15; OX1R antag-1: -1; OX1R antag-2: 65*

Results for O=C1N/C(=C/c2ccsc2)C(=O)N1c1ccccc1 ?
TAAR1 agonist: 44*; CHO parental Ca: -2; TAAR1 antagonist: 17; GPR7 antagonist: 1; OX1R antag-1: -4; OX1R antag-2: 11

How did CC(=O)Nc1cccc(C(=O)OCC(=O)NNC(=O)c2ccc([N+](=O)[O-])cc2)c1 do in these assays?
TAAR1 agonist: 4; CHO parental Ca: 2; TAAR1 antagonist: -34; OX1R antag-1: -6; OX1R antag-2: 52*

Results for NC(=O)[C@@H]1CCCCNc2c(I)cc([N+](=O)[O-])cc2C(=O)N[C@@H](CCC(=O)O)C(=O)N[C@@H](CO)C(=O)N1 ?
TAAR1 agonist: 11; CHO parental Ca: -8; TAAR1 antagonist: 16; GPR7 antagonist: 0; OX1R antag-1: 0; OX1R antag-2: 41

Results for CCOc1cc(/C=N/Nc2nnc(C)n2N)ccc1O ?
TAAR1 agonist: 4; CHO parental Ca: -6; TAAR1 antagonist: -13; GPR7 antagonist: -10; OX1R antag-1: -15; OX1R antag-2: 61*

What do the screens show for `Cc1ccc(S(=O)(=O)Nc2ccc(Nc3nccn4c(-c5cccc(OC(F)(F)F)c5)cnc34)cc2)cc1`?
TAAR1 agonist: 0; TAAR1 antagonist: -10
